Molecules are shown by their SMILES. Active and inactive are the calls of the source. The calls are words filed in the database; no cut-off is given here.

13 molecules from ChEMBL document CHEMBL6114987, “Identification of the first-in-class dual inhibitor targeting BAG3 and HSP70 proteins to disrupt multiple chaperone pathways” (Eur J Med Chem, 2025) can be followed below.

Data set [1] has as its target T1, BAG family molecular chaperone regulator 3 (Homo sapiens, UniProt O95817). In words: Binding affinity to full length recombinant human BAG3 assessed as dissociation constant by SPR analysis.
Data set [2] is described as follows: (§1) Binding affinity to recombinant human HSP70 assessed as dissociation constant by SPR analysis. The method, boiled down:
(§2)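 HSP70 amine-coupled on CM5 chip from 0.045 µg µl⁻¹ in 10 mM acetate pH 4.5, density 20 kRU, with unmodified reference surface. Compounds from 10 mM DMSO stocks diluted 1:20 in PBS-P (final 5.0 % DMSO), 10 concentrations by 1:2 dilution spanning 0–100 µM. Run at 25 °C, 20 µL/min, 90 s association, 400 s dissociation; KD reported ± SD.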
For orientation: Surface plasmon resonance follows binding to a sensor surface in real time, without labels.

Data set [3] has as its system HeLa. The data set is described as follows: Induction of cell cycle arrest in human HeLa cells assessed as increase in hypodiploid nuclei incubated for 72 hrs by PI staining based flow cytometry analysis. The format is functional. The settings on record: dose 1-10 µM. Summed up:
(§3)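 HeLa cells (1×10^5/well) adhered 24 h, then treated 72 h with 10, 25 and 50 μM (reference inhibitor 1, 5, 10 μM), with 0.1 % DMSO negative and 10 % positive controls. Dead and live cells pooled, stained with 50 mg/L PI in 0.1 % citrate/0.1 % Triton X-100 for 30 min at 4 °C in the dark. Sub-G0/G1 percentage measured by flow cytometry, debris gated out.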

The species named for data set [4] is Homo sapiens. The data set is described as follows: Inhibition of Hsp70 (unknown origin) ATPase activity assessed as residual activity at 50 uM by ATPase activity incubated for 1 hr by ADP-glo assay relative to control. Summed up:
(§4)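 HSP70 ATPase assay by ADP-Glo. HSP70 plus HSP40 pre-incubated with compound for 30 min at RT, then ATP added and reacted 1 h at 30 °C with 1 % DMSO final. ADP-Glo reagent added for 1 h, then detection reagent for 20 min, and luminescence read. Activity scaled between no-compound (100 %) and no-HSP70 (0 %) wells; run in duplicates.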
(In ADP-Glo the light output rises with the ADP produced.)

The species entered for data set [5] is Homo sapiens. In words: Inhibition of Hsp70 (unknown origin) ATPase activity assessed as residual activity at 10 uM by ATPase activity incubated for 1 hr by ADP-glo assay relative to control. The method, boiled down:
as §4

The target in data set [6] is T1, BAG family molecular chaperone regulator 3. In words: Binding affinity to recombinant human BAG3 domain assessed as dissociation constant by SPR analysis.
In data set [7] the test system is HeLa. The data set is described as follows: Cytotoxicity against human HeLa cells assessed as mortality rate at 10 to 50 uM incubated for 72 hrs by MTT assay relative to control. The settings on record: dose 10-50 µM. The format is functional. The method, boiled down: (§5)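 MTT reduction assay. Cells grown in DMEM/high glucose with 10 % FBS, 2 mM glutamine and penicillin/streptomycin at 37 °C, 5 % CO2. HeLa seeded at 3.5×10^3 and HaCaT at 5.0×10^3 cells/well, in triplicate. After 24 h attachment, compounds added at 10 and 50 μM for 72 h. Controls: 0.1 % DMSO (negative) and 10 % DMSO (positive). MTT added for 3 h at 37 °C, formazan dissolved in DMF/SDS (pH 4.5), absorbance read at 570 nm. Three independent experiments.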
A general note: Formazan colour is commonly taken as a measure of viable cells.

For data set [8], the system named is HaCaT. In words: Cytotoxicity against human HaCaT cells assessed as mortality rate at 50 uM incubated for 72 hrs by MTT assay relative to control. The format is toxicity, cell-based. Summed up:
as §5

Data set [9] can be described thus: Solubility of compound. The format is physicochemical.
The subject of data set [10] is HeLa. The data set is described as follows: Upregulation of p21 expression in human HeLa cells incubated for 72 hrs by flow cytometry analysis. The settings on record: dose 10-50 µM. The format is functional, cell-based. Summed up:
(§6)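 HeLa cells (2.5×10^5/well) treated 24 h after seeding for 72 h at 10, 25, 50 μM (reference inhibitor 10 μM) or 0.1 % DMSO. Fixed in 1 % formaldehyde (20 min, 4 °C), permeabilized with 0.1 % Triton, stained with anti-caspase 3, anti-caspase 9 or anti-p21 plus secondary antibodies. Read by flow cytometry as percentage of positive cells.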

The subject of data set [11] is HeLa. In words: Induction of apoptosis in human HeLa cells assessed as increase in apoptotic cells incubated for 72 hrs by Annexin V-FITC/PI staining based flow cytometry analysis. The settings on record: dose 20-50 µM. The format is functional, cell-based. Summed up:
(§7)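 HeLa cells (2×10^4) incubated 72 h at 20–50 μM. Stained with Annexin V-FITC and PI for 15 min at RT, then analysed by flow cytometry. Reported as percentage of live, apoptotic and necrotic cells versus control, mean ± SD of three independent experiments.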

Data set [12] has as its system HeLa. The data set is described as follows: Induction of apoptosis in human HeLa cells assessed as increase in caspase 3 expression incubated for 72 hrs by flow cytometry analysis. The format is functional, cell-based. Particulars: dose 10-50 µM. Summed up: as §6
Data set [13] deals with HeLa. The data set is described as follows: Induction of apoptosis in human HeLa cells assessed as increase in apoptotic cells at 50 uM incubated for 72 hrs by Annexin V-FITC/PI staining based flow cytometry analysis relative to control. It is filed as functional. Summed up: as §7
For data set [14], the system named is HeLa. In words: Cytotoxicity against human HeLa cells assessed as cell viability incubated for 72 hrs by MTT assay.
Data set [15] deals with HeLa. The data set is described as follows: Downregulation of FOXM1 expression in human HeLa cells at 50 uM incubated for 72 hrs by Western blot analysis. The format is functional, cell-based.
For data set [16], the system named is HeLa. The data set is described as follows: Induction of cell cycle arrest in human HeLa cells assessed as increase in hypodiploid nuclei at 10 to 50 uM incubated for 72 hrs by PI staining based flow cytometry analysis. The format is functional. Particulars: dose 10-50 µM. The method, boiled down:
as §3

Data set [17] has as its system HaCaT. In words: Cytotoxicity against human HaCaT cells at 10 to 50 uM incubated for 48 hrs by MTT assay. It is filed as toxicity, cell-based. Particulars: dose 10-50 µM. The method, boiled down:
(§8)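 HaCaT keratinocytes seeded at 5.0×10^3 cells/well in triplicate and allowed to attach for 24 h. Exposed to 10 and 50 μM for 24, 48 or 72 h with 0.1 % DMSO control, then read by MTT reduction (3 h, 37 °C) with absorbance at 570 nm.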

Data set [18] concerns HeLa. In words: Induction of apoptosis in human HeLa cells assessed as increase in apoptotic cells at 20 uM incubated for 72 hrs by Annexin V-FITC/PI staining based flow cytometry analysis relative to control. The format is functional. The method, boiled down:
as §7

Data set [19] deals with HaCaT. The data set is described as follows: Cytotoxicity against human HaCaT cells assessed as mortality at 10 to 50 uM incubated for 72 hrs by MTT assay. Particulars: dose 10-50 µM. The format is toxicity, cell-based.
For data set [20], the system named is HeLa. The data set is described as follows: Induction of apoptosis in human HeLa cells assessed as increase in apoptotic cells at 30 uM incubated for 72 hrs by Annexin V-FITC/PI staining based flow cytometry analysis relative to control. It is filed as functional. Summed up: as §7
Data set [21] deals with HaCaT. The data set is described as follows: Cytotoxicity against human HaCaT cells at 10 to 50 uM incubated for 72 hrs by MTT assay. The format is toxicity, cell-based. The settings on record: dose 10-50 µM. Summed up:
as §8

Data set [22] has as its system HaCaT. In words: Cytotoxicity against human HaCaT cells at 10 to 50 uM incubated for 24 hrs by MTT assay. It is filed as toxicity, cell-based. The settings on record: dose 10-50 µM. The method, boiled down: as §8
Data set [23] deals with HeLa. In words: Induction of apoptosis in human HeLa cells assessed as increase in caspase 9 expression incubated for 72 hrs by flow cytometry analysis. The format is functional, cell-based. The settings on record: dose 10-50 µM. The method, boiled down:
as §6

For data set [24], the system named is HeLa. In words: Downregulation of FOXM1 expression in human HeLa cells incubated for 72 hrs by Western blot analysis. It is filed as functional, cell-based. The method, boiled down:
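HeLa cells treated 72 h at 30 and 15 μM. Lysates (30 μg protein) separated on 10 % SDS-PAGE and blotted with anti-FOXM1 (1:500), β-tubulin as loading control. Detection by ECL, quantified by densitometry.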

The species named for data set [25] is Homo sapiens. Described as §1. The method, boiled down: as §2
For data set [26], the system named is A549. In words: Cytotoxicity against human A549 cells assessed as cell viability incubated for 72 hrs by MTT assay. It is filed as functional, cell-based. Particulars: A549, 72 h.
Data set [27] relates to A-375. The data set is described as follows: Cytotoxicity against human A-375 cells assessed as cell viability incubated for 72 hrs by MTT assay. It is filed as functional, cell-based. Particulars: A-375, 72 h.

T1 sequence (O95817 whole entry): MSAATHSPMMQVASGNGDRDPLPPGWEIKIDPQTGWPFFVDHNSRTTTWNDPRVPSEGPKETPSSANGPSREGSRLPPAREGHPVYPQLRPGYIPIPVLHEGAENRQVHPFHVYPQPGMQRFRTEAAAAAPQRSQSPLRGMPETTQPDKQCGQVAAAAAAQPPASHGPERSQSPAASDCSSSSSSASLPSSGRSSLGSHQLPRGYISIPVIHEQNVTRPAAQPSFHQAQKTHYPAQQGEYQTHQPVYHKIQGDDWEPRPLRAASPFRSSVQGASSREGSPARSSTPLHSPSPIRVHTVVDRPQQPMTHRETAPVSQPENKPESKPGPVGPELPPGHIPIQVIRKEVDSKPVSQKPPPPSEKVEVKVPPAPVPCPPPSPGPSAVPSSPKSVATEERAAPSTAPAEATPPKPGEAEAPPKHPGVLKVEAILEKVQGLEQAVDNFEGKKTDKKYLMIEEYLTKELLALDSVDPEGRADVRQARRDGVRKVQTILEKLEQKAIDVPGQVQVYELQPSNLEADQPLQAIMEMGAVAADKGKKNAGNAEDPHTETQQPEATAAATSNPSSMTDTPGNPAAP

Turning to `CCCCNC(=O)C(c1cc(O)ccc1Br)N(CC(C)CC)C(=O)Cn1cc(-c2cccc(OC)c2)nn1` (stereo not given), the outcome in data set [1] was inactive.
For the molecule `CCn1c(=O)/c(=C2\Sc3ccccc3N2C)s/c1=C\c1cccc[n+]1C`, the dissociation constant (Kd) (as a rule, a measure of binding affinity in units of concentration) in data set [2] stood at 41 µM. The figures for the Activity result in data set [3], in data set [4] and in [5] were “Dose-dependent-effect”, 43% and 30%, respectively. Further, the result in data set [1] was inactive.
Take `CCCCNC(=O)C(c1ccccc1Br)N(C(=O)Cn1cc(CCC(C)C)nn1)c1ccc(Cl)cc1` (stereo not given): the result in [1] was inactive.
For the molecule `Cc1ccc(S(=O)(=O)CNC(=O)C(c2ccccc2Br)N(Cc2ccccc2)C(=O)Cn2cc(-c3ccccc3)nn2)cc1` (stereo not given), the outcome in [1] was inactive.
For `CCCCNC(=O)C(c1ccc(Cl)nc1)N(CC(C)CC)C(=O)Cn1cc(C(C)(O)c2ccc(F)cc2)nn1` (stereo not given), the equilibrium dissociation constant (Kd) entry in data set [6] was “Not_determined”. In addition, the result in data set [1] was inactive.
`CCCCNC(=O)C(c1ccc2cn[nH]c2c1)N(CC(C)CC)C(=O)Cn1cc(-c2cc(C)ccc2C)nn1` (stereo not given): the mortality (commonly the share of the test organisms that died) in data set [7] is on record as 70%; in data set [8] it was 60%.
Regarding `CCCCNC(=O)C(c1ccccc1Br)N(Cc1ccccc1)C(=O)Cn1cc(-c2ccccc2)nn1` (stereo not given), in data set [1], the result was inactive.
Still for that read-out and setting: to `CCCCNC(=O)C(c1ccccc1Br)N(Cc1ccccc1)C(=O)Cn1cc(CCC(C)C)nn1` (stereo not given) belongs “inactive”.
As to `CCCCNC(=O)C(c1ccc(C(F)(F)F)cc1)N(CCC)C(=O)Cn1cc(-c2cccc(C)c2)nn1` (stereo not given), the solubility entry in data set [9] is reported as “Insoluble”.
As for `CCCCNC(=O)C(c1c[nH]c(=O)[nH]c1=O)N(CC(C)CC)C(=O)Cn1cc(-c2cc(C)c(C)cc2C)nn1` (stereo not given), the Activity result is “Dose-dependent-effect” in [10]; “Dose-dependent-effect” in [11]; “Dose-dependent-effect” in data set [12]; 26.2% in data set [13]; “Non-toxic” in data set [17]; 18.6% in [18]. The Activity result in data set [19] is “Non-toxic”; in data set [20], 23%; in data set [21] it was “Non-toxic”; in data set [22] it was “Non-toxic”; in [23], “Dose-dependent-effect”; in data set [4], 40%. The results for the Activity entry in data set [24] and in [5] were “Dose-dependent-effect” and 20%, respectively. Further, in data set [7], the mortality is on record as 70%. Further, in [2], the dissociation constant Kd came to 33.8 µM. The concentration for half-maximal inhibition (IC50) (in general, the point on the concentration scale where inhibition reaches its midpoint) in [14] came to 49.5 µM. Also, in data set [15], the outcome was inactive. Also, the result in data set [16] was Active.
Turning to `CCCCNC(=O)C(c1c(Br)ccnc1Cl)N(CC(C)CC)C(=O)Cn1cc(-c2cccc(O)c2)nn1` (stereo not given), the result in [1] was inactive.
`CCOC(=O)CN1C(=O)S/C(=C\c2ccc(O)c(O)c2)C1=O`: the result in data set [25] was inactive. The values for the IC50 in data set [14], in data set [26] and in data set [27] were greater than 50 µM, 32.3 µM and 16.6 µM, respectively.
For the molecule `CCCCNC(=O)C(c1ccccc1Br)N(CC(C)CC)C(=O)Cn1cc(CCC(C)C)nn1` (stereo not given), the outcome in [1] was inactive.
